Assay results as given in ChEMBL document CHEMBL4680106, “Rational Design of Dimeric Lysine N-Alkylamides as Potent and Broad-Spectrum Antibacterial Agents” (J Med Chem, 2018).
≈ marks a conversion by molar mass, not a printed value. Calls of active or inactive are those of the source. The calls are words filed in the database; no cut-off is given here.

Legend:
[1] = tested on: Staphylococcus epidermidis; experiment: Antimicrobial activity against methicillin-resistant Staphylococcus epidermidis RP62A assessed as inhibition of bacterial growth by broth microdilution method; format: functional
In short: (§1)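 Broth microdilution following a previously reported procedure. MIC was taken as the lowest concentration with no turbidity, meaning complete growth inhibition over the incubation period.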

Staphylococcus aureus [2] = experiment: Antimicrobial activity against methicillin-resistant Staphylococcus aureus ATCC 33591 assessed as inhibition of bacterial growth by broth microdilution method; format: functional; in short: as §1
Enterococcus faecalis = experiment: Antimicrobial activity against vancomycin-resistant Enterococcus faecalis assessed as inhibition of bacterial growth by broth microdilution method; format: functional; in short: as §1
Escherichia coli [3] = experiment: Antimicrobial activity against Escherichia coli ATCC 25922 assessed as inhibition of bacterial growth by broth microdilution method; format: functional
Pseudomonas aeruginosa = experiment: Antimicrobial activity against Pseudomonas aeruginosa ATCC 27853 assessed as inhibition of bacterial growth by broth microdilution method; format: functional
[4] = Induction of hemolysis in human RBC incubated for 1 hr; format: cell-based, Erythrocyte; settings: human red blood cells (erythrocytes)
In short: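 Human RBCs pelleted at 3000 rpm for 10 min and made 5% v/v in 1x PBS, mixed 1:1 with compound at several concentrations, 37 °C for 1 h. Spun at 3500 rpm for 10 min; diluted supernatant read at 540 nm. Hemolysis % referenced to 2% Triton X-100 (100%) and PBS (0%). Three repeats, duplicates each.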

Staphylococcus aureus [5] = experiment: Bactericidal activity against methicillin-resistant Staphylococcus aureus ATCC 33591 assessed as bacterial killing at 6.25 to 12.5 ug/ml incubated for 2 hrs by time-kill kinetics method; format: functional, organism-based; settings: dose 6.25-12.5 µg/ml
In short: (§2)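 MRSA were grown in tryptic soy broth to 10^6 CFU/mL and exposed to compound at multiples of MIC, sampled for up to 2 h. Aliquots were diluted 10^2–10^4-fold and plated on TSB agar, incubated 24 h at 37 °C, and colonies counted. Run three times.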

Cell membrane [6] = experiment: Induction of cell membrane disruption in Escherichia coli ATCC 25922 at 2 times MIC incubated for 2 hrs by DAPI and PI staining based optical microscopy
In short: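 Cells grown to ~2 × 10^6 cells, exposed 2 h, pelleted at 3000g for 15 min and PBS-washed. Stained with PI (5 µg/mL) then DAPI (10 µg/mL in water), each 15 min in the dark at 0 °C, then PBS-washed. Untreated controls handled identically. Imaged by 100x oil-immersion light microscopy; three repeats, duplicates each.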

Cell membrane [7] = experiment: Induction of cell membrane disruption in methicillin-resistant Staphylococcus aureus ATCC 33591 at 2 times MIC incubated for 2 hrs by DAPI and PI staining based optical microscopy
In short: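 Bacteria at about 2 × 10^6 cells were treated at 2 × MIC for 2 h, then centrifuged and washed in PBS. They were stained with PI (5 µg/mL) and then DAPI (10 µg/mL), each for 15 min in the dark at 0 °C. Imaged by oil-immersion light microscopy at 100×. Untreated controls were processed identically. Three runs in duplicate.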

Cell membrane [8] = experiment: Induction of membrane depolarization in methicillin-resistant Staphylococcus aureus ATCC 33591 assessed as induction of membrane potential loss at 5 ug/ml incubated for 30 mins by DiSC3(5) dye based bacterial membrane depolarization assay; settings: dose 5.0 µg/ml
In short: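 Mid-log MRSA were washed and resuspended at 10^8 CFU/mL in a 1:1:1 mix of 5 mM glucose, 5 mM HEPES and 100 mM KCl, with 2 µM DiSC3(5). Fluorescence (ex 622/em 670 nm) was read at room temperature until it reached its minimum after about 20 min. Compound was then added and the fluorescence rise recorded. Untreated negative control. Three runs in duplicate.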

Escherichia coli [9] = experiment: Inhibition of biofilm formation in Escherichia coli ATCC 25922 at 1.5 ug/ml incubated overnight by crystal violet staining based method; format: functional
In short: (§3)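 Overnight-grown (12 h) bacteria diluted 1:100 into 10% MHII broth and incubated with compound overnight at 37 °C. OD600 recorded, then biomass by crystal violet, expressed as CV OD/growth OD and normalized to untreated control. Triplicate, mean ± STDEV.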

Escherichia coli [10] = experiment: Inhibition of biofilm formation in Escherichia coli ATCC 25922 at 3 ug/ml incubated overnight by crystal violet staining based method; format: functional; in short: as §3
Escherichia coli [11] = experiment: Antimicrobial activity against Escherichia coli ATCC 25922 grown under presence of test compound at 1/2 MIC assessed as inhibition of bacterial growth measured after 14 passages by broth microdilution method relative to wild type; format: functional, organism-based
In short: (§4)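 Initial MIC by the standard broth microdilution procedure. Bacteria from the 1/2 MIC wells were made into a suspension of about 10^6 CFU/mL, incubated with compound at 37 °C for 24 h, and the MIC was measured again. This was repeated daily for 14 passages.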

Staphylococcus aureus [12] = experiment: Antimicrobial activity against methicillin-resistant Staphylococcus aureus ATCC 33591 grown under presence of test compound at 1/2 MIC assessed as inhibition of bacterial growth measured after 14 passages by broth microdilution method relative to wild type; format: functional; in short: as §4
Cell membrane [13] = experiment: Induction of cell membrane integrity loss in methicillin-resistant Staphylococcus aureus ATCC 33591 at 5 ug/ml incubated for 2 hrs by TEM analysis; settings: dose 5.0 µg/ml
Staphylococcus aureus [14] = experiment: Bactericidal activity against methicillin-resistant Staphylococcus aureus ATCC 33591 assessed as bacterial killing by measuring reduction in bacterial colony count at 16 to 32 x MIC measured within 10 mins by time-kill kinetics method; settings: dose 16-32 x MIC; time min <=10
Staphylococcus aureus [15] = experiment: Bactericidal activity against methicillin-resistant Staphylococcus aureus ATCC 33591 assessed as bacterial killing by measuring reduction in bacterial colony count at 64 times MIC incubated for 2 hrs by time-kill kinetics method; format: functional, organism-based; in short: as §2

| SMILES | MIC [1] | MIC (Staphylococcus aureus [2]) | MIC (Enterococcus faecalis) | MIC (Escherichia coli [3]) | MIC (Pseudomonas aeruginosa) | HC50 at 1 h [4] | also measured |
| --- | --- | --- | --- | --- | --- | --- | --- |
| CCCCCCCCCNC(=O)[C@H](CCCCN)NC(=O)c1ccc(C(=O)N[C@@H](CCCCN)C(=O)NCCCCCCCCC)cc1 | 1.5 µg/mL (≈ 2.23 µM) | 0.75 µg/mL (≈ 1.11 µM) | 3 µg/mL (≈ 4.46 µM) | 0.75 µg/mL (≈ 1.11 µM) | 3 µg/mL (≈ 4.46 µM) | 180 µg/mL | Activity (Staphylococcus aureus [5]): inactive; Activity (Cell membrane [6]): Active; Activity (Cell membrane [7]): Active; Activity (Cell membrane [8]): Active; inhibition at 1.5 µg/mL (Escherichia coli [9]): 50%; inhibition at 3 µg/mL (Escherichia coli [10]): 70%; Activity (Escherichia coli [11]): Active; Activity (Staphylococcus aureus [12]): Active; Activity (Cell membrane [13]): Active; Activity (Staphylococcus aureus [14]): 3.74 log10CFU/ml |
| CCCCCCCCCCCCNC(=O)[C@H](CCCCN)NC(=O)c1ccc(C(=O)N[C@@H](CCCCN)C(=O)NCCCCCCCCCCCC)cc1 | 6 µg/mL (≈ 7.92 µM) | 3 µg/mL (≈ 3.96 µM) | inactive | 3 µg/mL (≈ 3.96 µM) | 12 µg/mL (≈ 15.8 µM) | > 250 µg/mL |  |
| CCCCCCNC(=O)[C@H](CCCCN)NC(=O)c1ccc(C(=O)N[C@@H](CCCCN)C(=O)NCCCCCC)cc1 | inactive | inactive | inactive | inactive | inactive |  |  |
| CCCCCCCCCCCCCNC(=O)[C@H](CCCCN)NC(=O)c1ccc(C(=O)N[C@@H](CCCCN)C(=O)NCCCCCCCCCCCCC)cc1 | 6 µg/mL (≈ 7.64 µM) | 6 µg/mL (≈ 7.64 µM) | inactive | inactive | inactive |  |  |
| CCCCCCCCCCNC(=O)[C@H](CCCCN)NC(=O)c1ccc(C(=O)N[C@@H](CCCCN)C(=O)NCCCCCCCCCC)cc1 | 6 µg/mL (≈ 8.56 µM) | 1.5 µg/mL (≈ 2.14 µM) | 3 µg/mL (≈ 4.28 µM) | 3 µg/mL (≈ 4.28 µM) | inactive | 250 µg/mL |  |
| CCCCCCCNC(=O)[C@H](CCCCN)NC(=O)c1ccc(C(=O)N[C@@H](CCCCN)C(=O)NCCCCCCC)cc1 | inactive | inactive | inactive | 6 µg/mL (≈ 9.73 µM) | inactive |  |  |
| CCn1cc(C(=O)O)c(=O)c2cc(F)c(N3CCNCC3)cc21 [NORFLOXACIN] |  |  |  |  |  |  | Activity (Staphylococcus aureus [15]): inactive; Ratio (Staphylococcus aureus [12]): >80 |
| CCCCCCCCCCCCCCNC(=O)[C@H](CCCCN)NC(=O)c1ccc(C(=O)N[C@@H](CCCCN)C(=O)NCCCCCCCCCCCCCC)cc1 | inactive | inactive | inactive | inactive | inactive |  |  |
| NCCCC[C@H](NC(=O)c1ccc(C(=O)N[C@@H](CCCCN)C(=O)NCc2ccc(-c3ccccc3)cc2)cc1)C(=O)NCc1ccc(-c2ccccc2)cc1 | 6 µg/mL (≈ 7.97 µM) | 3 µg/mL (≈ 3.98 µM) | inactive | 3 µg/mL (≈ 3.98 µM) | 12 µg/mL (≈ 15.9 µM) | > 250 µg/mL |  |
| CCCCCCCCNC(=O)[C@H](CCCCN)NC(=O)c1ccc(C(=O)N[C@@H](CCCCN)C(=O)NCCCCCCCC)cc1 | 3 µg/mL (≈ 4.65 µM) | 1.5 µg/mL (≈ 2.33 µM) | inactive | 0.75 µg/mL (≈ 1.16 µM) | 3 µg/mL (≈ 4.65 µM) | > 250 µg/mL |  |
